Reference: ChEMBL document CHEMBL3400032 (Bioorg Med Chem, 2015)

Columns and labels:
[1] = Permeability of the compound at pH 5 by PAMPA; assay type: ADME; conditions: read-out: permeability
[2] = Volume of distribution at steady state in rat at 1.5 mg/kg, iv; assay type: ADME, organism-based; design: dose 1.5 mg/kg, route intravenous; conditions: in vivo, read-out: Vdss
[3] = Half life in rat at 1.5 mg/kg, iv; assay type: ADME, organism-based; design: dose 1.5 mg/kg, route intravenous; conditions: in vivo
[4] = Permeability of the compound at pH 7.4 by PAMPA; assay type: ADME; conditions: read-out: permeability
Liver microsome [5] = experiment: Clearance in Sprague-Dawley rat liver microsomes assessed per mg protein
[6] = AUC in rat at 1.5 mg/kg, iv; assay type: ADME, organism-based; design: dose 1.5 mg/kg, route intravenous; conditions: plasma
Liver microsome [7] = experiment: Clearance in human liver microsomes assessed per mg protein
[8] = Clearance in rat at 1.5 mg/kg, iv; assay type: ADME, organism-based; design: dose 1.5 mg/kg, route intravenous; conditions: in vivo
[9] = Volume of distribution at steady state in rat at 3 mg/kg, iv; assay type: ADME, organism-based; design: route intravenous, dose 3 mg/kg; conditions: in vivo, read-out: Vdss
[10] = AUC in rat at 3 mg/kg, iv; assay type: ADME, organism-based; design: dose 3 mg/kg, route intravenous; conditions: plasma
[11] = Half life in rat at 3 mg/kg, iv; assay type: ADME, organism-based; design: dose 3 mg/kg, route intravenous; conditions: in vivo
[12] = Clearance in rat at 3 mg/kg, iv; assay type: ADME, organism-based; design: dose 3 mg/kg, route intravenous; conditions: in vivo
Serum [13] = experiment: Drug metabolism in human serum assessed as 2-(3-aminopiperidin-1-yl)-3-(2-chlorobenzyl)-5-methyl-4-oxo-4,5-dihydro-3H-imidazo[4,5-c]quinoline-8-carboxylic acid formation at 1 uM after 30 mins by HPLC/MS/MS analysis relative to control; assay type: ADME, cell-free; conditions: 0.5 h
Outline: (§1)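 Test compound at 1 µM final, incubated 30 min at 37 °C in serum, or in S9 mix (50 mM potassium phosphate pH 7.4, 3 mM NADPH, 1 mg protein/mL pooled male SD rat or human liver S9). Preincubated 5 min at 37 °C, compound added in acetonitrile–water (1:1), stopped with ice-cold acetonitrile, centrifuged, filtered, parent and carboxylate hydrolysate quantified by HPLC-MS/MS.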

[14] = Drug metabolism in Sprague-Dawley rat liver S9 fraction assessed as compound remaining at 1 uM after 30 mins by HPLC/MS/MS analysis relative to control; assay type: ADME, subcellular; conditions: read-out: Stability; outline: as §1
[15] = Drug metabolism in human serum assessed as compound remaining at 1 uM after 30 mins by HPLC/MS/MS analysis relative to control; assay type: ADME, cell-free; conditions: read-out: Stability; outline: as §1
[16] = Drug metabolism in human liver S9 fraction assessed as 2-(3-aminopiperidin-1-yl)-3-(2-chlorobenzyl)-5-methyl-4-oxo-4,5-dihydro-3H-imidazo[4,5-c]quinoline-8-carboxylic acid formation at 1 uM after 30 mins by HPLC/MS/MS analysis relative to control; assay type: ADME, subcellular; conditions: s9, 0.5 h; outline: as §1
[17] = Drug metabolism in Sprague-Dawley rat liver S9 fraction assessed as 2-(3-aminopiperidin-1-yl)-3-(2-chlorobenzyl)-5-methyl-4-oxo-4,5-dihydro-3H-imidazo[4,5-c]quinoline-8-carboxylic acid formation at 1 uM after 30 mins by HPLC/MS/MS analysis relative to control; assay type: ADME, subcellular; conditions: s9, 0.5 h; outline: as §1
Serum [18] = experiment: Drug metabolism in rat serum assessed as 2-(3-aminopiperidin-1-yl)-3-(2-chlorobenzyl)-5-methyl-4-oxo-4,5-dihydro-3H-imidazo[4,5-c]quinoline-8-carboxylic acid formation at 1 uM after 30 mins by HPLC/MS/MS analysis relative to control; assay type: ADME, cell-free; conditions: 0.5 h; outline: as §1
[19] = Drug metabolism in human liver S9 fraction assessed as compound remaining at 1 uM after 30 mins by HPLC/MS/MS analysis relative to control; assay type: ADME, subcellular; conditions: read-out: Stability; outline: as §1
[20] = Drug metabolism in rat serum assessed as compound remaining at 1 uM after 30 mins by HPLC/MS/MS analysis relative to control; assay type: ADME, cell-free; conditions: read-out: Stability; outline: as §1
[21] = Half life in rat at 1 mg/kg, iv; assay type: ADME, organism-based; design: dose 1 mg/kg, route intravenous; conditions: in vivo
[22] = AUC in rat at 1 mg/kg, iv; assay type: ADME, organism-based; design: dose 1 mg/kg, route intravenous; conditions: plasma
[23] = Volume of distribution at steady state in rat at 1 mg/kg, iv; assay type: ADME, organism-based; design: dose 1 mg/kg, route intravenous; conditions: in vivo, read-out: Vdss
[24] = Clearance in rat at 1 mg/kg, iv; assay type: ADME, organism-based; design: dose 1 mg/kg, route intravenous; conditions: in vivo
[25] = Plasma concentration in rat at 10 mg/kg, po after 6 hrs; assay type: ADME, organism-based; design: dose 10 mg/kg, route oral
Outline: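 Rats dosed orally with prodrug; plasma levels of prodrug and carboxylate active metabolite measured over time, limit of quantification 1.0 ng/mL.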

Serum [26] = experiment: Drug metabolism in human serum assessed as 2-(3-aminopiperidin-1-yl)-3-(2-chlorobenzyl)-5-methyl-4-oxo-4,5-dihydro-3H-imidazo[4,5-c]quinoline-7-carboxylic acid formation at 1 uM after 30 mins by HPLC/MS/MS analysis relative to control; assay type: ADME, cell-free; conditions: 0.5 h; outline: as §1
[27] = Drug metabolism in Sprague-Dawley rat liver S9 fraction assessed as 2-(3-aminopiperidin-1-yl)-3-(2-chlorobenzyl)-5-methyl-4-oxo-4,5-dihydro-3H-imidazo[4,5-c]quinoline-7-carboxylic acid formation at 1 uM after 30 mins by HPLC/MS/MS analysis relative to control; assay type: ADME, subcellular; conditions: s9, 0.5 h; outline: as §1
[28] = Drug metabolism in human liver S9 fraction assessed as metabolite 3 formation at 1 uM after 30 mins by HPLC/MS/MS analysis relative to control; assay type: ADME, subcellular; conditions: s9, 0.5 h; outline: as §1
Rattus norvegicus [29] = experiment: Oral bioavailability in rat assessed as 2-(3-aminopiperidin-1-yl)-3-(2-chlorobenzyl)-5-methyl-4-oxo-4,5-dihydro-3H-imidazo[4,5-c]quinoline-7-carboxylic acid level at 10 mg/kg; assay type: ADME, organism-based; conditions: in vivo
Serum [30] = experiment: Drug metabolism in rat serum assessed as 2-(3-aminopiperidin-1-yl)-3-(2-chlorobenzyl)-5-methyl-4-oxo-4,5-dihydro-3H-imidazo[4,5-c]quinoline-7-carboxylic acid formation at 1 uM after 30 mins by HPLC/MS/MS analysis relative to control; assay type: ADME, cell-free; conditions: 0.5 h; outline: as §1
Rattus norvegicus [31] = experiment: Oral bioavailability in rat assessed as 2-(3-aminopiperidin-1-yl)-3-(2-chlorobenzyl)-5-methyl-4-oxo-4,5-dihydro-3H-imidazo[4,5-c]quinoline-8-carboxylic acid level at 10 mg/kg; assay type: ADME, organism-based; conditions: in vivo

| Compound | Papp [1] | Papp [4] | Drug metabolism (Serum [13]) | remaining at 0.5 h, 1 µM [14] | remaining at 0.5 h, 1 µM [15] | Drug metabolism [16] | Drug metabolism [17] | Drug metabolism (Serum [18]) | remaining at 0.5 h, 1 µM [19] | remaining at 0.5 h, 1 µM [20] | further results |
| --- | --- | --- | --- | --- | --- | --- | --- | --- | --- | --- | --- |
| Cn1c(=O)c2c(nc(N3CCC[C@@H](N)C3)n2Cc2ccccc2Cl)c2cc(C(=O)O)ccc21 | < 0.1 ×10⁻⁶ cm/s | < 0.1 ×10⁻⁶ cm/s | – | – | – | – | – | – | – | – | Vd [2]: 2.9 L/kg; half-life [3]: 1 h; CLH (Liver microsome [5]): < 10 µL/min/mg; AUC [6]: 188 ng·h/mL; CLH (Liver microsome [7]): < 10 µL/min/mg; clearance [8]: 132 mL/min/kg |
| Cn1c(=O)c2c(nc(N3CCC[C@@H](N)C3)n2Cc2ccccc2Cl)c2ccc(C(=O)O)cc21 | < 0.1 ×10⁻⁶ cm/s | < 0.1 ×10⁻⁶ cm/s | – | – | – | – | – | – | – | – | Vd [9]: 4.5 L/kg; AUC [10]: 276 ng·h/mL; half-life [11]: 0.6 h; CLH (Liver microsome [5]): < 10 µL/min/mg; clearance [12]: 181 mL/min/kg; CLH (Liver microsome [7]): < 10 µL/min/mg |
| CN(C)CCCOC(=O)c1ccc2c(c1)c1nc(N3CCC[C@@H](N)C3)n(Cc3ccccc3Cl)c1c(=O)n2C.Cl | < 0.1 ×10⁻⁶ cm/s | < 0.1 ×10⁻⁶ cm/s | metabolite_detected | > 99% | < 0.5% | metabolite_detected | metabolite_detected | metabolite_detected | > 99% | 38% | – |
| Cn1c(=O)c2c(nc(N3CCC[C@@H](N)C3)n2Cc2cc(F)ccc2Cl)c2cc(C(=O)O)ccc21 | – | – | – | – | – | – | – | – | – | – | half-life [21]: 1.3 h; AUC [22]: 75.3 ng·h/mL; CLH (Liver microsome [5]): < 10 µL/min/mg; Vd [23]: 7.1 L/kg; CLH (Liver microsome [7]): < 10 µL/min/mg; clearance [24]: 222 mL/min/kg |
| COC(=O)c1ccc2c3nc(N4CCC[C@@H](N)C4)n(Cc4ccccc4Cl)c3c(=O)n(C)c2c1.Cl | 36.2 ×10⁻⁶ cm/s | 41.4 ×10⁻⁶ cm/s | – | 70% | 92% | – | – | – | > 99% | 8.4% | concentration at 6 h [25]: < 1 ng/mL; Drug metabolism (Serum [26]): metabolite_detected; Drug metabolism [27]: metabolite_detected; Drug metabolism [28]: metabolite_detected; F (Rattus norvegicus [29]): 90%; Drug metabolism (Serum [30]): metabolite_detected |
| Cl.Cn1c(=O)c2c(nc(N3CCC[C@@H](N)C3)n2Cc2ccccc2Cl)c2cc(C(=O)OCCCN3CCOCC3)ccc21 | < 0.1 ×10⁻⁶ cm/s | 3.4 ×10⁻⁶ cm/s | metabolite_detected | 78% | 7% | metabolite_detected | metabolite_detected | metabolite_detected | 48% | 76% | – |
| CN(C)CCOC(=O)c1ccc2c(c1)c1nc(N3CCC[C@@H](N)C3)n(Cc3ccccc3Cl)c1c(=O)n2C.Cl | < 0.1 ×10⁻⁶ cm/s | 0.6 ×10⁻⁶ cm/s | metabolite_detected | > 99% | < 0.5% | metabolite_detected | metabolite_detected | metabolite_detected | > 99% | 97% | – |
| Cl.Cn1c(=O)c2c(nc(N3CCC[C@@H](N)C3)n2Cc2ccccc2Cl)c2cc(C(=O)OCOC(=O)C(C)(C)C)ccc21 | 6.5 ×10⁻⁶ cm/s | 6.3 ×10⁻⁶ cm/s | metabolite_detected | < 0.5% | 73% | metabolite_detected | metabolite_detected | metabolite_detected | < 0.5% | 0.6% | – |
| Cl.Cn1c(=O)c2c(nc(N3CCC[C@@H](N)C3)n2Cc2ccccc2Cl)c2cc(C(=O)OCCN3CCOCC3)ccc21 | 0.9 ×10⁻⁶ cm/s | 7.1 ×10⁻⁶ cm/s | metabolite_detected | > 99% | 6.8% | metabolite_detected | metabolite_detected | metabolite_detected | 37% | 50% | – |
| C[C@@H]1CN(CCOC(=O)c2ccc3c(c2)c2nc(N4CCC[C@@H](N)C4)n(Cc4ccccc4Cl)c2c(=O)n3C)C[C@H](C)O1.Cl | 10.1 ×10⁻⁶ cm/s | 18 ×10⁻⁶ cm/s | metabolite_detected | 30% | < 0.5% | – | metabolite_detected | metabolite_detected | 22% | 92% | – |
| COC(=O)c1ccc2c(c1)c1nc(N3CCC[C@@H](N)C3)n(Cc3ccccc3Cl)c1c(=O)n2C.Cl | 34.1 ×10⁻⁶ cm/s | 47.4 ×10⁻⁶ cm/s | metabolite_detected | < 0.5% | 80% | metabolite_detected | metabolite_detected | metabolite_detected | > 99% | 72% | F (Rattus norvegicus [31]): 2.4% |
| Cn1c(=O)c2c(nc(N3CCC[C@@H](N)C3)n2Cc2cc(F)ccc2Cl)c2ccc(C(=O)O)cc21 | – | – | – | – | – | – | – | – | – | – | half-life [21]: 8.3 h; AUC [22]: 99.9 ng·h/mL; Vd [23]: 31.5 L/kg; clearance [24]: 167 mL/min/kg |
